From publication PMC12573768 (RSC Advances, 2025)
Where two headings read alike, the source gives them in different places. One block for each molecule: values may come before it.

Experiments:
[1] = test system: fructosamine formation in BSA-fructose model; assay: Fructosamine inhibition, NBT assay, BSA-fructose model; type: biochemical; conditions: 50 °C 24 hours
Method in brief: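 Test compound and BSA-fructose solution mixed 1:1 and incubated at 50 °C for 24 h, with aminoguanidine as positive control. Incubated mixture was treated with 300 μM NBT in 0.1 M sodium carbonate, pH 10.6, at 37 °C for 15 min, then absorbance read at 530 nm. Inhibition was calculated with control and sample blanks. Run in triplicate; mean ± SEM.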

[2] = test system: AGEs formation in BSA-fructose model; assay: AGEs inhibition, fluorescence, BSA-fructose model; type: biochemical; conditions: 50 °C 24 hours
Method in brief: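 Test compound and BSA-fructose solution mixed 1:1 and incubated at 50 °C for 24 h, with aminoguanidine as positive control. An aliquot of the mixture was diluted fivefold and fluorescence read at excitation 375 nm and emission 440 nm. Inhibition was calculated from control, control blank, sample and sample blank intensities. Run in triplicate; IC50 derived; mean ± SEM.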

[3] = Free radical scavenging activity; conditions: for IC50: read-out: (IC50 ± SEM) Antioxidant activity (DPPH radical)
Method in brief: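 Test compound in DMSO mixed with 0.2 mM DPPH in 95% methanol (1:3 by volume) and held 1 h in the dark at room temperature. Absorbance read at 517 nm; scavenging calculated relative to control, with ascorbic acid as reference. IC50 from non-linear regression; triplicate; mean ± SEM.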

[4] = biological target: T1, porcine pancreatic α-amylase (Sus scrofa, UniProt P00690); assay: α-Amylase inhibitory activity; type: biochemical
T1 sequence (P00690 16-511): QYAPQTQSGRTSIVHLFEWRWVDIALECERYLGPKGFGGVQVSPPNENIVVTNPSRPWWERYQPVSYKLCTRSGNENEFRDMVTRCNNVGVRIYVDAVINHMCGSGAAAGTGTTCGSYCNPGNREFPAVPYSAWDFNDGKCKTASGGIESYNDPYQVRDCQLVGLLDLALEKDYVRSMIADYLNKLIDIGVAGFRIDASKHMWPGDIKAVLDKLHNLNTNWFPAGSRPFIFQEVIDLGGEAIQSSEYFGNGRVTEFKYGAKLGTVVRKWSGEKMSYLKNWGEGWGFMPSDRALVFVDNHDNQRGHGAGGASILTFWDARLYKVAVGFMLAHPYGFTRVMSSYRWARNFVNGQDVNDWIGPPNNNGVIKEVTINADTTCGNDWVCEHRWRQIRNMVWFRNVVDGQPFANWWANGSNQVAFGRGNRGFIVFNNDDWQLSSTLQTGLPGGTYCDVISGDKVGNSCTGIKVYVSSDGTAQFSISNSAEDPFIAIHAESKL

α-glucosidase [5] = biological target: T2, α-glucosidase (Saccharomyces cerevisiae, UniProt P53341); assay: α-Glucosidase inhibitory activity; type: biochemical
T2 sequence (P53341 whole entry): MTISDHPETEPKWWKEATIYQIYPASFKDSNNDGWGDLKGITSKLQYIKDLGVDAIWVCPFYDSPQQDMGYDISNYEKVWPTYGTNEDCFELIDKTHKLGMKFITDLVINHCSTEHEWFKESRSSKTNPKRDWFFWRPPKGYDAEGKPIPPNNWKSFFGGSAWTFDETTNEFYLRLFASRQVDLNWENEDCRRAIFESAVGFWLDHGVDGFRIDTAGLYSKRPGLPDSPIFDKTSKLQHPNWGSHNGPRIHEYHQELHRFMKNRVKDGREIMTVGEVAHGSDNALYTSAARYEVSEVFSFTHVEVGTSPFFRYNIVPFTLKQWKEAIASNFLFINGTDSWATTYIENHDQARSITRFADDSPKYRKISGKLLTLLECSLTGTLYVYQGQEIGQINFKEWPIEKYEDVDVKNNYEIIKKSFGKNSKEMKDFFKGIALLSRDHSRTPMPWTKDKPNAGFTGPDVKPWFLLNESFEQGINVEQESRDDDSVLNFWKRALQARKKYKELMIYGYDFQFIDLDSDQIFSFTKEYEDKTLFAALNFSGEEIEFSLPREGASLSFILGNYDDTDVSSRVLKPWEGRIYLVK

[6] = Stability under physiological conditions; type: physicochemical; conditions: 200 μM, 1X PBS pH 7.4, 37 °C, 10 days
Method in brief: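 Test compound at 200 μM in 1X PBS, pH 7.4, incubated at 37 °C. A sample taken immediately was extracted three times with ethyl acetate, evaporated and stored at −20 °C; a second sample was extracted likewise after 10 days. Both residues were analysed by LC-MS on a C18 column.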

3T3-L1 cells = assay: MTT cytotoxicity assay; type: cell-based; conditions: 3T3-L1, up to 50 μM, 12 hours
Method in brief: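 3T3-L1 cells grown in DMEM with 10% FBS, 1% penicillin–streptomycin and 0.2% amphotericin at 37 °C, 5% CO2. Seeded at 2.0 × 10^4 cells/well overnight, PBS-washed, then exposed to test compound (0–50 μM in DMEM) for 12 h. After washing, 0.05% MTT in DMEM for 3 h; formazan dissolved in DMSO and read at 590 nm (reference 620 nm). IC50 by non-linear regression; triplicate.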

Caco-2 monolayer = conditions: Caco-2 cell model ref 55; cited from earlier work
C57BL/KsJ-db/db mice = conditions: Jung et al. ref 52; cited from earlier work
[7] = in vivo study by Wang et al. ref 55; cited from earlier work
[8] = cited from earlier work; for Stability improvement compared to ester form: rat plasma, Yang et al. ref 58
α-amylase = biological target: T3, α-amylase (Sus scrofa, UniProt P00690); conditions: vs EGCG, Liu et al. ref 37; cited from earlier work
T3 sequence (P00690 16-511): T1 sequence (P00690 16-511)

α-glucosidase [9] = biological target: T2, α-glucosidase; conditions: vs EGCG, Liu et al. ref 37; cited from earlier work

Molecule: N=C(N)NN [AG, Aminoguanidine, reference compound]
Inhibition of fructosamine formation ([1]; 5 mM): 9%
Inhibition of fructosamine formation ([1]; 10 mM): 30%
Inhibition of AGEs ([2]; 5 mM): 43%
Inhibition of AGEs ([2]; 10 mM): 70%

(IC50 ± SEM) Antioxidant activity (DPPH radical) ([3]; mean ± SEM, triplicate): No activity
Molecule: C[C@H]1O[C@H](O[C@H]2[C@H](O)[C@@H](O)[C@@H](O[C@H]3[C@H](O)[C@@H](O)C(O)O[C@@H]3CO)O[C@@H]2CO)[C@H](O)[C@@H](O)[C@@H]1N[C@H]1C=C(CO)[C@@H](O)[C@H](O)[C@H]1O (stereo partly shown) [Acarbose, reference compound]

IC50 [4]: > 500 µM
IC50 ([3]; mean ± SEM, triplicate): 20.8 ± 0.45 µM
IC50 (α-glucosidase [5]): 38 ± 1.57 µM
Molecule: CCCCNC(=O)/C=C/c1ccc(O)c(O)c1 [CA4, (E)-3-(3,4-Dihydroxyphenyl)-N-butylacrylamide]

IC50 [4]: > 500 µM
IC50 ([3]; mean ± SEM, triplicate): 23.7 ± 0.59 µM
IC50 (α-glucosidase [5]): 51.5 ± 2.36 µM
Molecule: CCCCCCNC(=O)/C=C/c1ccc(O)c(O)c1 [CA6, (E)-3-(3,4-Dihydroxyphenyl)-N-hexylacrylamide]

IC50 [4]: > 500 µM
IC50 ([3]; mean ± SEM, triplicate): 24.3 ± 0.58 µM
IC50 (α-glucosidase [5]): 13.7 ± 0.44 µM
Molecule: CCCCCCCCNC(=O)/C=C/c1ccc(O)c(O)c1 [CA8, (E)-3-(3,4-Dihydroxyphenyl)-N-octylacrylamide]

IC50 [4]: > 500 µM
IC50 ([3]; mean ± SEM, triplicate): 23.4 ± 0.77 µM
IC50 (α-glucosidase [5]): 19.1 ± 0.64 µM
Molecule: CCCCCCCCCCNC(=O)/C=C/c1ccc(O)c(O)c1 [CA10, (E)-3-(3,4-Dihydroxyphenyl)-N-decylacrylamide]

IC50 [4]: 72.8 ± 1.83 µM
IC50 ([3]; mean ± SEM, triplicate): 16.4 ± 0.48 µM
IC50 (α-glucosidase [5]): 17.4 ± 0.87 µM
Molecule: CCCCCCCCCCCCNC(=O)/C=C/c1ccc(O)c(O)c1 [CA12, (E)-3-(3,4-Dihydroxyphenyl)-N-dodecylacrylamide]

IC50 [4]: 27 ± 0.83 µM
Stability under physiological conditions (degradation by LC-MS) [6]: did not exhibit any degradation
IC50 ([3]; mean ± SEM, triplicate): 14 ± 0.38 µM
IC50 (α-glucosidase [5]): 1.94 ± 0.06 µM
α-Glucosidase inhibition potency relative to parent CA (α-glucosidase [5]; ratio of IC50 values, vs CA): 6392 times
α-Glucosidase inhibition potency relative to acarbose (α-glucosidase [5]; ratio of IC50 values, vs acarbose): 113 times
Molecule: CCCCCCCCCCCCCCNC(=O)/C=C/c1ccc(O)c(O)c1 [CA14, (E)-3-(3,4-Dihydroxyphenyl)-N-tetradecylacrylamide]
Inhibition of fructosamine formation ([1]; 5 mM): 33%
Inhibition of fructosamine formation ([1]; 10 mM): 70%
Inhibition of AGEs ([2]; 5 mM): 44%
Inhibition of AGEs ([2]; 10 mM): 79%
Antioxidant activity relative to 15c ([3]; ratio of DPPH IC50 values, vs 15c): 1.2 fold
Antioxidant activity relative to CA ([3]; ratio of DPPH IC50 values, vs CA): 2.5 times
Antioxidant activity relative to Vitamin C ([3]; ratio of DPPH IC50 values, vs Vitamin C): 2.3 fold
Cytotoxicity (cell viability, MTT) (3T3-L1 cells): no significant cytotoxicity

IC50 [4]: 58.4 ± 2.68 µM
IC50 ([3]; mean ± SEM, triplicate): 15.1 ± 0.3 µM
IC50 (α-glucosidase [5]): 24.8 ± 0.46 µM
Molecule: CCCCCCCCCCCCCCCCNC(=O)/C=C/c1ccc(O)c(O)c1 [CA16, (E)-3-(3,4-Dihydroxyphenyl)-N-hexadecylacrylamide]

IC50 ([3]; mean ± SEM, triplicate): 34.3 ± 0.52 µM
Molecule: O=C(O)/C=C/c1ccc(O)c(O)c1 [CA, Caffeic acid]
Caco-2 monolayer permeability (Caco-2 monolayer): poor
Blood glucose lowering effect (C57BL/KsJ-db/db mice): significant blood glucose lowering effect
Bioavailability [7]: 14.70%

Molecule: O=C(/C=C/c1ccc(O)c(O)c1)NCCc1ccccc1 [CAPA, caffeic acid phenethyl amide]
Stability improvement compared to ester form ([8]; 25 °C): 118 fold
Stability improvement compared to ester form ([8]; 37 °C): 77 fold

Molecule: O=C(/C=C/c1ccc(O)c(O)c1)OCCc1ccccc1 [CAPE, caffeic acid phenethyl ester]
Stability in rat plasma ([8]; esterases ref 57): rapid decomposition

(IC50 ± SEM) α-Amylase inhibition ([4]; mean ± SEM, triplicate): No activity
IC50 ([3]; mean ± SEM, triplicate): 32.7 ± 0.47 µM
(IC50 ± SEM) α-Glucosidase inhibition (α-glucosidase [5]; mean ± SEM, triplicate): No activity
Molecule: O=C1O[C@H]([C@@H](O)CO)C(O)=C1O [Vitamin C, L-ascorbic acid, reference compound]

Molecule: EGCG palmitate
α-Amylase inhibition better than EGCG (α-amylase): 4.5 times
α-Glucosidase inhibition better than EGCG (α-glucosidase [9]): 52 times
